Laboratory results from ChEMBL document CHEMBL1135436, “Structure-activity relationships of the melanocortin tetrapeptide Ac-His-DPhe-Arg-Trp-NH(2) at the mouse melanocortin receptors. 1. Modifications at the His position” (J Med Chem, 2002).
Where a SMILES comes first, the peptide text is derived from it. [ ]: non-standard residue; d: D form. Tic = O=C(O)[C@@H]1Cc2ccccc2CN1; dTic = O=C(O)[C@H]1Cc2ccccc2CN1; 2Thi = N[C@@H](Cc1cccs1)C(=O)O

Legend:
[1] = molecular target: Melanocortin receptor 5 (Mus musculus, UniProt P41149); test: In vitro activation of mouse recombinant Melanocortin-5 receptor.
Chain of Melanocortin receptor 5 (P41149 whole entry): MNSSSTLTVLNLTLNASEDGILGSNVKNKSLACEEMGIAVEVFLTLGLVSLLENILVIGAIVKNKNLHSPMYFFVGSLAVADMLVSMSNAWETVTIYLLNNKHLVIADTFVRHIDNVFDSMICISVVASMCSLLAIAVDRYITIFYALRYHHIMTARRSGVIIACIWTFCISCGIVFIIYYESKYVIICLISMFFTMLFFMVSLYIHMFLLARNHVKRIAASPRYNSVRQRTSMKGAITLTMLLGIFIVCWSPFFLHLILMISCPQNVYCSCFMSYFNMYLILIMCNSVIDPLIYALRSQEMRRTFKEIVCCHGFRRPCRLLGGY
Procedure, shortened: (§1)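 HEK-293 cells stably expressing the mouse receptor (calcium phosphate transfection, G418 1 mg/mL selection) were transfected with a CRE/β-galactosidase reporter. Lysates were read with ONPG at 37 °C (OD405), normalized to protein (OD595) and forskolin. EC50 came from nonlinear least-squares fitting, duplicate experiments in quadruplet.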

[2] = molecular target: Melanocortin receptor 4 (Mus musculus, UniProt P56450); test: In vitro activation of mouse recombinant Melanocortin-4 receptor.; procedure, shortened: as §1
Chain of Melanocortin receptor 4 (P56450 whole entry): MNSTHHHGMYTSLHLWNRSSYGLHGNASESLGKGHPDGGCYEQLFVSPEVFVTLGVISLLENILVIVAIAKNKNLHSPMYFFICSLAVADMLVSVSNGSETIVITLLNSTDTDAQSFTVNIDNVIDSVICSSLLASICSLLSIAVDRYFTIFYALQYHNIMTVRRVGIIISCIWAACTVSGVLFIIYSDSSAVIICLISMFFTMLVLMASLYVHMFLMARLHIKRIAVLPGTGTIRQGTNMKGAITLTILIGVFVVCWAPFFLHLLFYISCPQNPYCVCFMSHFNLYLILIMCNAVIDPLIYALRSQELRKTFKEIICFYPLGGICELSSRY

[3] = molecular target: Melanocyte-stimulating hormone receptor (Mus musculus, UniProt Q01727); test: In vitro activation of mouse recombinant Melanocortin-1 receptor.; procedure, shortened: as §1
Chain of Melanocyte-stimulating hormone receptor (Q01727 whole entry): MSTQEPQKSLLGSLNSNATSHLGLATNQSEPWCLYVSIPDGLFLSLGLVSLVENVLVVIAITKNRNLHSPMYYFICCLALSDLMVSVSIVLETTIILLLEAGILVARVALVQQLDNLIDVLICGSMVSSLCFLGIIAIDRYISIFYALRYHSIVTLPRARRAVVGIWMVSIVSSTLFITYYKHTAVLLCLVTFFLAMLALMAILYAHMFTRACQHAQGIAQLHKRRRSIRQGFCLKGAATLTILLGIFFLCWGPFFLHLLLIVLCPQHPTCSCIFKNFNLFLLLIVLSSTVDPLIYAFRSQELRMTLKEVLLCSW

[4] = molecular target: T1, Melanocortin receptor 3 (Mus musculus, UniProt P33033); test: In vitro activation of mouse recombinant Melanocortin-3 receptor.; procedure, shortened: as §1
T1 sequence (P33033 whole entry): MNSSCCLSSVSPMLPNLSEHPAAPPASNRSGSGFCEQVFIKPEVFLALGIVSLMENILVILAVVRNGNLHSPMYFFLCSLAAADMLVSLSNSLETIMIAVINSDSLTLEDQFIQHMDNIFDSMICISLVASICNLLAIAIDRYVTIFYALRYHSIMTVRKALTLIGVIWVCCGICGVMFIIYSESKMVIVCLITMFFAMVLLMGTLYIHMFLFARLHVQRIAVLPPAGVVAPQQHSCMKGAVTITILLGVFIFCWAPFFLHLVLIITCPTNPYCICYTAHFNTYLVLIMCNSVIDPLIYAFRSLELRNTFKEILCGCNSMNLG

[5] = molecular target: T1, Melanocortin receptor 3; test: Agonist activity of compound in mouse Melanocortin-3 receptor (mMC3R); Slight agonist; type: functional
Procedure, shortened: as §1, with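 “reporter. At 48 h they were stimulated for 6 h with peptide (10^-4–10^-12 M) or forskolin (10^-4 M) in DMEM with 0.1 mg/mL BSA and 0.1 mM IBMX.” for “reporter.”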

SMILES: CC(=O)N[C@@H](Cc1ccncc1)C(=O)N[C@H](Cc1ccccc1)C(=O)N[C@@H](CCCN=C(N)N)C(=O)N[C@@H](Cc1c[nH]c2ccccc12)C(N)=O
- EC50 [1]: 92.5 nM
- EC50 [2]: 128 nM
- EC50 [3]: 176 nM
- EC50 [4]: 2270 nM

SMILES: CC(=O)N[C@@H](Cc1cccnc1)C(=O)N[C@H](Cc1ccccc1)C(=O)N[C@@H](CCCN=C(N)N)C(=O)N[C@@H](Cc1c[nH]c2ccccc12)C(N)=O
- EC50 [1]: 400 nM
- EC50 [5]: Partial agonist
- EC50 [2]: 887 nM
- EC50 [3]: 1150 nM

SMILES: CC(=O)N[C@@H](Cc1ccccc1)C(=O)N[C@H](Cc1ccccc1)C(=O)N[C@@H](CCCNC(=N)N)C(=O)N[C@@H](Cc1c[nH]c2ccccc12)C(N)=O
- EC50 [1]: 143 nM
- EC50 [2]: 70.6 nM
- EC50 [3]: 503 nM
- EC50 [4]: 11900 nM

SMILES: CC(=O)N[C@H](Cc1ccc2ccccc2c1)C(=O)N[C@H](Cc1ccccc1)C(=O)N[C@@H](CCCNC(=N)N)C(=O)N[C@@H](Cc1c[nH]c2ccccc12)C(N)=O
- EC50 [1]: 2240 nM
- EC50 [2]: 1500 nM
- EC50 [3]: 7100 nM
- EC50 [4]: > 100000 nM

SMILES: CC(=O)N[C@H](Cc1ccccc1)C(=O)N[C@H](Cc1ccccc1)C(=O)N[C@@H](CCCNC(=N)N)C(=O)N[C@@H](Cc1c[nH]c2ccccc12)C(N)=O
- EC50 [1]: 2980 nM
- EC50 [2]: 2170 nM
- EC50 [3]: 11500 nM
- EC50 [4]: > 100000 nM

SMILES: CC(=O)N[C@@H](C)C(=O)N[C@H](Cc1ccccc1)C(=O)N[C@@H](CCCN=C(N)N)C(=O)N[C@@H](Cc1c[nH]c2ccccc12)C(N)=O
- EC50 [1]: 300 nM
- EC50 [2]: 1000 nM
- EC50 [3]: 1800 nM
- EC50 [4]: 9000 nM

SMILES: CC(=O)N[C@@H](Cc1csc2ccccc12)C(=O)N[C@H](Cc1ccccc1)C(=O)N[C@@H](CCCN=C(N)N)C(=O)N[C@@H](Cc1c[nH]c2ccccc12)C(N)=O
- EC50 [1]: 381 nM
- EC50 [2]: 211 nM
- EC50 [3]: 4400 nM
- EC50 [4]: 19800 nM

SMILES: CC(=O)N[C@H](Cc1c[nH]c2ccccc12)C(=O)N[C@H](Cc1ccccc1)C(=O)N[C@@H](CCCNC(=N)N)C(=O)N[C@@H](Cc1c[nH]c2ccccc12)C(N)=O
- EC50 [1]: 1260 nM
- EC50 [2]: 6200 nM
- EC50 [3]: 6600 nM
- EC50 [4]: > 100000 nM

SMILES: CC(=O)N[C@@H](Cc1c[nH]c2ccccc12)C(=O)N[C@H](Cc1ccccc1)C(=O)N[C@@H](CCCN=C(N)N)C(=O)N[C@@H](Cc1c[nH]c2ccccc12)C(N)=O
- EC50 [1]: 507 nM
- EC50 [2]: 528 nM
- EC50 [3]: 5400 nM
- EC50 [4]: 10300 nM

SMILES: CC(=O)N[C@@H](Cc1ccc2ccccc2c1)C(=O)N[C@H](Cc1ccccc1)C(=O)N[C@@H](CCCN=C(N)N)C(=O)N[C@@H](Cc1c[nH]c2ccccc12)C(N)=O
- EC50 [1]: 606 nM
- EC50 [2]: 2900 nM
- EC50 [3]: 9500 nM
- EC50 [4]: 14700 nM

SMILES: CC(=O)N[C@H](Cc1cnc[nH]1)C(=O)N[C@H](Cc1ccccc1)C(=O)N[C@@H](CCCNC(=N)N)C(=O)N[C@@H](Cc1c[nH]c2ccccc12)C(N)=O
- EC50 [1]: 138 nM
- EC50 [2]: 506 nM

SMILES: CC(=O)NC1(C(=O)N[C@H](Cc2ccccc2)C(=O)N[C@@H](CCCNC(=N)N)C(=O)N[C@@H](Cc2c[nH]c3ccccc23)C(N)=O)CCc2ccccc2C1 (stereo partly specified)
- EC50 [1]: 2400 nM
- EC50 [2]: 714 nM
- EC50 [3]: 7730 nM

SMILES: CC(=O)N1CCC[C@H]1C(=O)N[C@H](Cc1ccccc1)C(=O)N[C@@H](CCCN=C(N)N)C(=O)N[C@@H](Cc1c[nH]c2ccccc12)C(N)=O (Ac-P[dF]RW-NH2)
- EC50 [1]: 684 nM
- EC50 [2]: 1500 nM
- EC50 [3]: 4250 nM
- EC50 [4]: 15000 nM

SMILES: CC(=O)N[C@@H](Cc1cccs1)C(=O)N[C@H](Cc1ccccc1)C(=O)N[C@@H](CCCNC(=N)N)C(=O)N[C@@H](Cc1c[nH]c2ccccc12)C(N)=O (Ac-[2Thi][dF]RW-NH2)
- EC50 [1]: 40.5 nM
- EC50 [2]: 91.2 nM
- EC50 [3]: 203 nM
- EC50 [4]: 2950 nM

SMILES: CC(=O)N1Cc2ccccc2C[C@H]1C(=O)N[C@H](Cc1ccccc1)C(=O)N[C@@H](CCCNC(=N)N)C(=O)N[C@@H](Cc1c[nH]c2ccccc12)C(N)=O (Ac-[Tic][dF]RW-NH2)
- EC50 [1]: 369 nM
- EC50 [2]: 2900 nM
- EC50 [3]: 2600 nM
- EC50 [4]: 11800 nM

SMILES: CC(=O)N1Cc2ccccc2C[C@@H]1C(=O)N[C@H](Cc1ccccc1)C(=O)N[C@@H](CCCN=C(N)N)C(=O)N[C@@H](Cc1c[nH]c2ccccc12)C(N)=O (Ac-[dTic][dF]RW-NH2)
- EC50 [1]: 12000 nM
- EC50 [2]: 11700 nM
- EC50 [3]: 11300 nM
- EC50 [4]: > 100000 nM
